Values after ≈ are worked out from the molar mass of the structure shown.
Key:
[1] = […] clearance in nonhuman primate; format: ADME; settings: primates
[2] = AUC in rat assessed as NOAEL at 250 mg/kg, po administered as repeated dose for 5 days; format: ADME, organism-based; design: time 5 day, dose 250 mg/kg; settings: in vivo
[3] = Drug concentration in Sprague-Dawley rat plasma at 30 mg/kg, po after 0.5 hrs by LC-MS/MS analysis; format: ADME, organism-based
Summary of the method: (§1)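 Brain and plasma levels (ng/mL) sampled 0.5 h after oral dosing at 10 or 30 mg/kg, alongside the ex vivo tenia tecta occupancy study.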

[4] = Clearance in rat at 1 mg/kg, iv and 5 mg/kg, po; format: ADME, organism-based; settings: in vivo
Orexin receptor type 2 = biological target: T1, Orexin receptor type 2 (Homo sapiens, UniProt O43614); experiment: Binding affinity to human OX2R
T1 sequence (O43614 whole entry): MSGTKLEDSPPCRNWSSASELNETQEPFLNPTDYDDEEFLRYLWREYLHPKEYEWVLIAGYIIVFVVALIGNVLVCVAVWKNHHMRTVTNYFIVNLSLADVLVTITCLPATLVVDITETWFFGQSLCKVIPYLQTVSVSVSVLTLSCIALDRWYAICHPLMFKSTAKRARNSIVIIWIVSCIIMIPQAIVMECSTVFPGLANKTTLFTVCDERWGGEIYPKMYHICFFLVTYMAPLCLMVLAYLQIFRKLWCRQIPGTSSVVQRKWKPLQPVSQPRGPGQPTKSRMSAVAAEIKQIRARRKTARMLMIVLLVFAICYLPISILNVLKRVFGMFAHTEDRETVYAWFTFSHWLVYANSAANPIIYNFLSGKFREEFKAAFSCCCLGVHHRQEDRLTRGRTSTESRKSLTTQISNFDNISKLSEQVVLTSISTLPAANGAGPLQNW

[5] = Drug concentration in Sprague-Dawley rat brain at 30 mg/kg, po after 0.5 hrs by LC-MS/MS analysis; format: ADME, organism-based; settings: read-out: Ct; summary of the method: as §1
[6] = Cmax in rat assessed as NOAEL at 250 mg/kg, po administered as repeated dose for 5 days; format: ADME, organism-based; design: route oral, dose 250 mg/kg, time 5 day; settings: in vivo
[7] = Cmax in dog at 0.5 mg/kg, iv and […], po; format: ADME, organism-based, Canis lupus familiaris; design: dose 2.5 mg/kg; settings: in vivo
[8] = […] clearance in dog at 0.5 mg/kg, iv and […], po; format: ADME, organism-based, Canis lupus familiaris; settings: in vivo, dose 2.5 mg/kg
[9] = Ex vivo receptor occupancy at OX1R in Sprague-Dawley rat brain tenia tecta using [3H]SB-674042 labelling at 10 mg/kg, po measured after 2 hrs by autoradiography; format: functional
Summary of the method: (§2)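 Rats received a single oral dose, and OX1R occupancy was measured by ex vivo binding autoradiography in brain tenia tecta sections at 0.5, 2 and 6 h after dosing. Occupancy is expressed as percent. Brain and plasma drug levels (ng/mL) were also sampled at the 0.5 h time point.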

[10] = Ex vivo receptor occupancy at OX1R in po dosed rat tenia tecta after 60 mins; format: functional, organism-based; settings: 1 h
[11] = Volume of distribution at steady state in rat at 1 mg/kg, iv and 5 mg/kg, po; format: ADME, organism-based; settings: in vivo, read-out: Vdss
[12] = Cmax in rat at 1 mg/kg, iv and 5 mg/kg, po; format: ADME, organism-based; design: dose 5 mg/kg; settings: in vivo
[13] = AUC (0 to 24 hrs) in rat assessed as NOAEL at 200 mg/kg/day, po administered as repeated dose for 6 days; format: ADME, organism-based; design: route oral, time 6 day, dose 200 mg/kg/day; settings: in vivo
[14] = Cmax in human at 50 mg/day; format: ADME; design: dose 50 mg
[15] = Volume of distribution at steady state in primate; format: ADME; settings: primates; read-out: Vdss
[16] = Ex vivo receptor occupancy at OX1R in Sprague-Dawley rat brain tenia tecta using [3H]SB-674042 labelling at 30 mg/kg, po measured after 2 hrs by autoradiography; format: functional
Summary of the method: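 Ex vivo OX1R binding autoradiography in rat tenia tecta after a 30 mg/kg po dose; percent occupancy read at 0.5 and 2 h.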

[17] = […] clearance in mouse at 1 mg/kg, iv and 5 mg/kg, po; format: ADME, organism-based; settings: in vivo
[18] = Protein binding in human plasma assessed as free fraction; format: ADME, cell-free
[19] = Stability in mouse liver microsomes assessed as extraction ratio; format: ADME, Microsome; settings: read-out: ERH
[20] = Cmax in rat assessed as NOAEL at 200 mg/kg/day, po administered as repeated dose for 6 days; format: ADME, organism-based; design: route oral, dose 200 mg/kg/day, time 6 day; settings: in vivo
[21] = Volume of distribution at steady state in dog at 0.5 mg/kg, iv and […], po; format: ADME, organism-based, Canis lupus familiaris; settings: in vivo, dose 2.5 mg/kg, read-out: Vdss
[22] = Protein binding in dog plasma assessed as free fraction; format: ADME, cell-free, Canis lupus familiaris
[23] = Lipophilicity, logD of the compound at pH 7.4; format: physicochemical; settings: buffer
[24] = Cmax in rat assessed as NOAEL at 200 mg/kg/day, po administered as repeated dose for 13 days; format: ADME, organism-based; design: route oral, time 13 day, dose 200 mg/kg/day; settings: in vivo
[25] = AUC in human at 50 mg/day; format: ADME; design: dose 50 mg
[26] = Cmax in mouse assessed as NOAEL at 200 mg/kg/day, po administered as repeated dose for 13 days; format: ADME, organism-based; design: route oral, dose 200 mg/kg/day, time 13 day; settings: in vivo
[27] = Drug concentration in Sprague-Dawley rat brain at 10 mg/kg, po after 0.5 hrs by LC-MS/MS analysis; format: ADME, organism-based; settings: read-out: Ct; summary of the method: as §1
[28] = Cmax in mouse assessed as NOAEL at 200 mg/kg/day, po measured after immediately administered; format: ADME, organism-based; design: route oral, time 13 day, dose 200 mg/kg/day; settings: in vivo
[29] = Permeability across basolateral to apical side in MDCK cells; format: ADME, cell-based, Canis lupus familiaris; settings: dog
[30] = Ex vivo receptor occupancy at OX1R in Sprague-Dawley rat brain tenia tecta using [3H]SB-674042 labelling at 10 mg/kg, po measured after 6 hrs by autoradiography; format: functional; summary of the method: as §2
[31] = Clearance in primate; format: ADME; settings: primates
[32] = AUC (0 to 24 hrs) in mouse assessed as NOAEL at 200 mg/kg/day, po administered as repeated dose for 13 days; format: ADME, organism-based; design: route oral, dose 200 mg/kg/day, time 13 day; settings: in vivo
[33] = Oral bioavailability in primate at 5 mg/kg; format: ADME, organism-based; settings: primates, in vivo
[34] = biological target: T2, Orexin/Hypocretin receptor type 1 (Homo sapiens, UniProt O43613); experiment: Binding affinity to human […]
T2 sequence (O43613 whole entry): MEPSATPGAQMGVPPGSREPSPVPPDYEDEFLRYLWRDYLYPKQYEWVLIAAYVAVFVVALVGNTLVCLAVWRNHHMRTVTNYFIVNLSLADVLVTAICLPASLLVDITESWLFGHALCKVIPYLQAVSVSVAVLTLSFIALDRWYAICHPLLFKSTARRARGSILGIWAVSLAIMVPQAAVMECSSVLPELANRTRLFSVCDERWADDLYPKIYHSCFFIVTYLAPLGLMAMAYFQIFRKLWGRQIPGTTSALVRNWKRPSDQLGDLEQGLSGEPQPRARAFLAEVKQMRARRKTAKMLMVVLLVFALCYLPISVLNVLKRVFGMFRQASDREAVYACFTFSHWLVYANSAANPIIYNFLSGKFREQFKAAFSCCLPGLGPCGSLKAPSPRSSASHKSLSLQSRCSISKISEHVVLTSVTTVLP

[35] = Protein binding in rat plasma assessed as free fraction; format: ADME, cell-free
[36] = Dissociation constant, pKa of the compound; format: physicochemical
[37] = […] clearance in rat at 1 mg/kg, iv and 5 mg/kg, po; format: ADME, organism-based; settings: in vivo
[38] = Oral bioavailability in mouse at 5 mg/kg; format: ADME, organism-based; settings: in vivo

**Q.** For `O=C(c1cccc(F)c1-c1ncccn1)N1[C@@H]2CC[C@H]1[C@H](Nc1cnc(C(F)(F)F)cn1)C2`, which CLint scaled [1] is on record?
**A.** 13 mL/min/kg

**Q.** And the AUC at 120 h [2]?
**A.** 101000 ng·h/mL

**Q.** What about the concentration at 0.5 h [3] of the same molecule?
**A.** 4960 ng/mL

**Q.** And the clearance [4]?
**A.** 17 mL/min/kg

**Q.** And the Ki (Orexin receptor type 2)?
**A.** 700 nM

**Q.** And the concentration at 0.5 h [5]?
**A.** 687 ng/mL

**Q.** What about the Cmax [6] of the same molecule?
**A.** 15000 ng/mL

**Q.** What about the Cmax [7] of the same molecule?
**A.** 2240 ng/mL

**Q.** What about the clearance [8] of the same molecule?
**A.** 4.8 mL/min/kg

**Q.** What about the Activity [9] of the same molecule?
**A.** 41%

**Q.** And the EC50 [10]?
**A.** 0.085 µg/mL (≈ 0.185 µM)

**Q.** And the ED50 ([10]; po, time 60 min)?
**A.** 1.3 mg/kg

**Q.** What about the Vd [11] of the same molecule?
**A.** 1.4 L/kg

**Q.** And the Cmax [12]?
**A.** 1370 ng/mL

**Q.** And the AUC at 144 h [13]?
**A.** 62000 ng·h/mL

**Q.** What about the Cmax [14] of the same molecule?
**A.** 537 ng/mL

**Q.** What about the Vd [15] of the same molecule?
**A.** 0.8 L/kg

**Q.** And the Activity [16]?
**A.** 100%

**Q.** And the clearance [17]?
**A.** 29 mL/min/kg

**Q.** And the fraction unbound [18]?
**A.** 0.2

**Q.** What about the hepatic extraction ratio [19] of the same molecule?
**A.** 0.4

**Q.** What about the Cmax [20] of the same molecule?
**A.** 8800 ng/mL

**Q.** What about the Vd [21] of the same molecule?
**A.** 0.6 L/kg

**Q.** What about the fraction unbound [22] of the same molecule?
**A.** 0.21

**Q.** What about the logD [23] of the same molecule?
**A.** 2.18

**Q.** What about the Cmax [24] of the same molecule?
**A.** 6980 ng/mL

**Q.** And the AUC [25]?
**A.** 6870 ng·h/mL

**Q.** What about the Cmax [26] of the same molecule?
**A.** 24800 ng/mL

**Q.** And the concentration at 0.5 h [27]?
**A.** 188 ng/mL

**Q.** What about the Cmax [28] of the same molecule?
**A.** 32900 ng/mL

**Q.** And the Papp B→A [29]?
**A.** 64.4 ×10⁻⁶ cm/s

**Q.** What about the Activity [30] of the same molecule?
**A.** 17%

**Q.** And the clearance [31]?
**A.** 14 mL/min/kg

**Q.** And the AUC at 312 h [32]?
**A.** 84100 ng·h/mL

**Q.** And the bioavailability [33]?
**A.** 22%

**Q.** And the Ki [34]?
**A.** 16 nM

**Q.** And the fraction unbound [35]?
**A.** 0.23

**Q.** What about the pKa [36] of the same molecule?
**A.** < 2

**Q.** And the clearance [37]?
**A.** 17 mL/min/kg

**Q.** What about the bioavailability [38] of the same molecule?
**A.** 58%
